Experimental data: ChEMBL document CHEMBL3872233, “Topical Treatment of Leishmania tropica Infection Using (-)-α-Bisabolol Ointment in a Hamster Model: Effectiveness and Safety Assessment” (J Nat Prod, 2016)
Active and inactive are the calls of the source. No cut-off for these calls is given here.

Experiments:
Syrian golden hamster [1] = assay: Toxicity in Syrian hamster infected with Leishmania tropica MHOM/MA/1988/LEM1314 promastigotes assessed as urea levels at 1 % administered tropically on footpad for 3 weeks starting at week 7 post infection measured 1 week post last dose (reference value: 32.5 +/- 0.8 mg/dl); assay type: organism-based, Mesocricetus auratus; conditions: in vivo, topical_or_ocular, 168 h
Syrian golden hamster [2] = assay: Toxicity in Syrian hamster assessed as liver weight at 500 mg/kg administered through oral gavage for 28 days (reference value: 4.1 +/- 0.7 g); assay type: organism-based, Mesocricetus auratus; conditions: in vivo, 672 h
Syrian golden hamster [3] = assay: Toxicity in Syrian hamster infected with Leishmania tropica MHOM/MA/1988/LEM1314 promastigotes assessed as liver weight at 5 % administered tropically on footpad for 3 weeks starting at week 7 post infection measured 1 week post last dose (reference value: 3.3 +/- 0.2 g); assay type: organism-based, Mesocricetus auratus; conditions: in vivo, topical_or_ocular, 168 h
Outline: (§1)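 Infected hamsters were treated daily for 21 days from week 7 post-infection (ointment 1–5%, 200 mg/kg gavage, or intralesional meglumine antimoniate 2 mg SbV/kg). Clinical signs and body weight were monitored during treatment and a 7-day follow-up. After sacrifice, liver and spleen were weighed and serum ALP, ALT, creatinine, urea and AST were measured with kits, compared with untreated infected animals.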

Syrian golden hamster [4] = assay: Toxicity in Syrian hamster assessed as diarrhea at 500 mg/kg, po or 5 % administered tropically on footpad for 28 days; assay type: organism-based, Mesocricetus auratus; conditions: in vivo, 672 h
Syrian golden hamster [5] = assay: Toxicity in Syrian hamster assessed as mean serum creatinine levels at 500 mg/kg administered through oral gavage for 28 days (reference value: 0.21 +/- 0.2 mg/dl); assay type: organism-based, Mesocricetus auratus; conditions: in vivo, 672 h
Syrian golden hamster [6] = assay: Toxicity in Syrian hamster assessed as mean serum ALT levels at 500 mg/kg administered through oral gavage for 28 days (reference value: 82.2 +/- 4.8 U/L); assay type: organism-based, Mesocricetus auratus; conditions: in vivo, 672 h
Syrian golden hamster [7] = assay: Toxicity in Syrian hamster infected with Leishmania tropica MHOM/MA/1988/LEM1314 promastigotes assessed as change in body weight at 200 mg/kg administered through oral gavage for 3 weeks starting at week 7 post infection measured during compound dosing or measured 1 week post last dose; assay type: organism-based, Mesocricetus auratus; conditions: in vivo, 168 h; outline: as §1
Syrian golden hamster [8] = assay: Toxicity in Syrian hamster assessed as footpad edema at 500 mg/kg, po or 5 % administered tropically on footpad for 28 days; assay type: organism-based, Mesocricetus auratus; conditions: in vivo, 672 h
Syrian golden hamster [9] = assay: Toxicity in Syrian hamster infected with Leishmania tropica MHOM/MA/1988/LEM1314 promastigotes assessed as mean serum ALT levels at 5 % administered tropically on footpad for 3 weeks starting at week 7 post infection measured 1 week post last dose (reference value: 81.6 +/- 4.9 U/L); assay type: organism-based, Mesocricetus auratus; conditions: in vivo, topical_or_ocular, 168 h
Syrian golden hamster [10] = assay: Toxicity in Syrian hamster assessed as mean serum ALT levels at 5 % administered tropically on footpad for 28 days (reference value: 82.2 +/- 4.8 U/L); assay type: organism-based, Mesocricetus auratus; conditions: in vivo, topical_or_ocular, 672 h
Leishmania tropica [11] = assay: (§2) Antileishmanial activity against Leishmania tropica MHOM/MA/1988/LEM1314 promastigotes infected in Syrian hamster assessed as reduction in lesion thickness at 2.5 % administered once daily tropically on footpad for 3 weeks starting at week 7 post infection measured 1 week post last dose relative to control; assay type: functional; parameters: scale not given: the % may be the effect or the level left
Outline: (§3)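 L. tropica stationary-phase promastigotes (3 × 10^7 in 50 μL PBS) injected into the left hind footpad. Treatment began at week 7 (+75% footpad thickness) and ran daily for 21 days, n = 10/group. Routes were 50 mg ointment on the lesion (cetyl alcohol/lanolin/petrolatum base), gavage in olive oil, or intralesional meglumine antimoniate 2 mg SbV/kg. Lesion thickness was measured weekly against base-only ointment; sacrifice was 1 week after the last dose.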

Leishmania tropica [12] = assay: as §2, with “1” for “2.5”; assay type: functional; parameters: scale not given: the % may be the effect or the level left; outline: as §3
Leishmania tropica [13] = assay: as §2, with “parasite load in liver” for “lesion thickness”, “1” for “2.5”, “dose by qPCR analysis” for “dose”; assay type: functional, tissue-based
Outline: (§4)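 Hamsters were infected in the footpad and treated daily for 21 days from week 7 post-infection, n = 10/group, and sacrificed 1 week after the last dose. Footpad skin, liver and spleen DNA was assayed by L. tropica-specific TaqMan qPCR (chromosome 29 target), in triplicate with 50 ng DNA per 25 μL reaction. Load was interpolated from Ct on a calibration curve of promastigote DNA, relative to base-ointment controls.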

Syrian golden hamster [14] = assay: Toxicity in Syrian hamster infected with Leishmania tropica MHOM/MA/1988/LEM1314 promastigotes assessed as mean serum ALP levels at 1 % administered tropically on footpad for 3 weeks starting at week 7 post infection measured 1 week post last dose (reference value: 14.4 +/- 0.9 U/L); assay type: organism-based, Mesocricetus auratus; conditions: in vivo, topical_or_ocular, 168 h; outline: as §1
Leishmania tropica [15] = assay: as §2, with “parasite load in foodpad skin” for “lesion thickness”, “5” for “2.5”, “dose by qPCR analysis” for “dose”; assay type: functional; parameters: scale not given: the % may be the effect or the level left; outline: as §4
Syrian golden hamster [16] = assay: Toxicity in Syrian hamster infected with Leishmania tropica MHOM/MA/1988/LEM1314 promastigotes assessed as liver weight at 2.5 % administered tropically on footpad for 3 weeks starting at week 7 post infection measured 1 week post last dose (reference value: 3.3 +/- 0.2 g); assay type: organism-based, Mesocricetus auratus; conditions: in vivo, topical_or_ocular, 168 h; outline: as §1
Syrian golden hamster [17] = assay: Toxicity in Syrian hamster infected with Leishmania tropica MHOM/MA/1988/LEM1314 promastigotes assessed as mean serum ALT levels at 1 % administered tropically on footpad for 3 weeks starting at week 7 post infection measured 1 week post last dose (reference value: 81.6 +/- 4.9 U/L); assay type: organism-based, Mesocricetus auratus; conditions: in vivo, topical_or_ocular, 168 h
Syrian golden hamster [18] = assay: Toxicity in Syrian hamster infected with Leishmania tropica MHOM/MA/1988/LEM1314 promastigotes assessed as pain at 200 mg/kg administered through oral gavage for 3 weeks starting at week 7 post infection measured during compound dosing or measured 1 week post last dose; assay type: organism-based, Mesocricetus auratus; conditions: in vivo, 168 h
Outline: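 Infected hamsters (footpad, 3 × 10^7 promastigotes) were gavaged daily for 21 days from week 7 post-infection at 200 mg/kg in olive oil, n=10.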

Syrian golden hamster [19] = assay: Toxicity in Syrian hamster assessed as spleen weight at 5 % administered tropically on footpad for 28 days (reference value: 179.4 +/- 19.8 mg); assay type: organism-based, Mesocricetus auratus; conditions: in vivo, topical_or_ocular, 672 h
Syrian golden hamster [20] = assay: Toxicity in Syrian hamster infected with Leishmania tropica MHOM/MA/1988/LEM1314 promastigotes assessed as spleen weight at 2.5 % administered tropically on footpad for 3 weeks starting at week 7 post infection measured 1 week post last dose (reference value: 178.8 +/- 1.2 mg); assay type: organism-based, Mesocricetus auratus; conditions: in vivo, topical_or_ocular, 168 h
Syrian golden hamster [21] = assay: Toxicity in Syrian hamster infected with Leishmania tropica MHOM/MA/1988/LEM1314 promastigotes assessed as mean serum ALP levels at 2.5 % administered tropically on footpad for 3 weeks starting at week 7 post infection measured 1 week post last dose (reference value: 14.4 +/- 0.9 U/L); assay type: organism-based, Mesocricetus auratus; conditions: in vivo, topical_or_ocular, 168 h
Syrian golden hamster [22] = assay: Toxicity in Syrian hamster infected with Leishmania tropica MHOM/MA/1988/LEM1314 promastigotes assessed as footpad edema at 200 mg/kg administered through oral gavage for 3 weeks starting at week 7 post infection measured during compound dosing or measured 1 week post last dose; assay type: organism-based, Mesocricetus auratus; conditions: in vivo, 168 h; outline: as §1
Syrian golden hamster [23] = assay: Toxicity in Syrian hamster assessed as pain at 500 mg/kg, po or 5 % administered tropically on footpad for 28 days; assay type: organism-based, Mesocricetus auratus; conditions: in vivo, 672 h
Syrian golden hamster [24] = assay: Toxicity in Syrian hamster infected with Leishmania tropica MHOM/MA/1988/LEM1314 promastigotes assessed as mean serum creatinine levels at 5 % administered tropically on footpad for 3 weeks starting at week 7 post infection measured 1 week post last dose (reference value: 0.19 mg/dl); assay type: organism-based, Mesocricetus auratus; conditions: in vivo, topical_or_ocular, 168 h

`CC(C)=CCC[C@](C)(O)[C@@H]1CC=C(C)CC1` [LEVOMENOL] was tested, and the Activity (Syrian golden hamster [1]) was 33.7 mg/dL, the Activity (Syrian golden hamster [2]) was 3.5 g and the Activity (Syrian golden hamster [3]) was 3.2 g. The Activity (Syrian golden hamster [4]) was “Non-Toxic”, the Activity (Syrian golden hamster [5]) was 0.19 mg/dL and the Activity (Syrian golden hamster [6]) was 82.6 U/L. The Activity (Syrian golden hamster [7]) was “Non-Toxic”, the Activity (Syrian golden hamster [8]) was “Non-Toxic” and the Activity (Syrian golden hamster [9]) was 81.8 U/L. It also gave an Activity (Syrian golden hamster [10]) of 82.5 U/L, an Activity (Leishmania tropica [11]) of 56.4% and an Activity (Leishmania tropica [12]) of 49%. The Activity (Leishmania tropica [13]) was “Active”, the Activity (Syrian golden hamster [14]) was 13 U/L and the Activity (Leishmania tropica [15]) was 82%. The Activity (Syrian golden hamster [16]) was 3.3 g, the Activity (Syrian golden hamster [17]) was 81.9 U/L and the Activity (Syrian golden hamster [18]) was “Non-Toxic”. For the same compound, the Activity (Syrian golden hamster [19]) was 180.2 mg, the Activity (Syrian golden hamster [20]) was 178.4 mg and the Activity (Syrian golden hamster [21]) was 13.3 U/L. The Activity (Syrian golden hamster [22]) was “Non-Toxic”, the Activity (Syrian golden hamster [23]) was “Non-Toxic” and the Activity (Syrian golden hamster [24]) was 0.18 mg/dL.
